According to ChEMBL document CHEMBL2321860, “2-Arylpyrazolo[4,3-d]pyrimidin-7-amino derivatives as new potent and selective human A3 adenosine receptor antagonists. Molecular modeling studies and pharmacological evaluation” (J Med Chem, 2013):

Target: T1, Adenosine receptor A3 (Homo sapiens, UniProt P0DMS8)
T1 sequence (P0DMS8 whole entry): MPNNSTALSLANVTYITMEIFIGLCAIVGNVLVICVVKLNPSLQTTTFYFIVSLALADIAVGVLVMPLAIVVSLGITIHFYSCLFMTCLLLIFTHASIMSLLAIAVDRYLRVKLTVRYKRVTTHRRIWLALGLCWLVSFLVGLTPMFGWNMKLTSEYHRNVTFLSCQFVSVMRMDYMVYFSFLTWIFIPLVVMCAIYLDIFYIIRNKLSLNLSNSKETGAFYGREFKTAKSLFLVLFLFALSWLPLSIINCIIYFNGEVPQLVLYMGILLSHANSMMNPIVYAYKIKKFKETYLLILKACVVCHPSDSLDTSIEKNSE
Experiment: Displacement of [125I]AB-MECA from human A3 adenosine receptor expressed in CHO cells after 60 mins by scintillation counting analysis
Format: cell-based

Ki [nM] | SMILES
100 | COc1ccc(-n2cc3nc(C)nc(NC(C)=O)c3n2)cc1
45 | COc1ccc(-n2cc3nc(C)nc(NC(=O)c4ccco4)c3n2)cc1
33 | Cc1nc(N(C(=O)c2ccco2)C(=O)c2ccco2)c2nn(-c3ccccc3)cc2n1
120 | Cc1nc(NC(=O)Cc2ccccc2)c2nn(-c3ccccc3)cc2n1
75 | O=C(c1ccco1)N(C(=O)c1ccco1)c1nc(-c2ccccc2)nc2cn(-c3ccccc3)nc12
300 | CC(=O)Nc1nc(C)nc2cn(-c3ccccc3)nc12
3.2 | O=C(Nc1nc(-c2ccccc2)nc2cn(-c3ccccc3)nc12)c1cccnc1
20 | Cc1nc(NC(=O)c2ccco2)c2nn(-c3ccccc3)cc2n1

Target: T2, Adenosine receptor A3 (Homo sapiens) (UniProt P0DMS8)
T2 sequence (whole entry): T1 sequence (P0DMS8 whole entry)
Experiment: Displacement of [125I]AB-MECA from human A3 adenosine receptor expressed in CHO cells at 1 uM after 60 mins by scintillation counting analysis
Format: cell-based
Method in brief: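 Human A3 CHO membranes (50 μg protein) incubated with 0.5 nM [125I]AB-MECA in 50 mM Tris-HCl, 10 mM MgCl2, 1 mM EDTA, pH 7.4, for 60 min at 37 °C. Nonspecific binding defined with 1 μM AB-MECA. Filtration then counting. Output is % inhibition at 1 μM.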

inhibition [%] | SMILES
1 | Cc1nc(NC(=O)NCc2ccccc2)c2nn(-c3ccccc3)cc2n1
38 | COc1ccc(-n2cc3nc(C)nc(N)c3n2)cc1
1 | COc1ccc(-n2cc3nc(C)nc(NC(=O)Nc4ccccc4)c3n2)cc1
6 | COc1ccc(-n2cc3nc(C)nc(NC(=O)NCc4ccccc4)c3n2)cc1
30 | Cc1nc(NC(=O)Nc2ccccc2)c2nn(-c3ccccc3)cc2n1
45 | COc1ccc(-n2cc3nc(Cc4ccccc4)nc(N)c3n2)cc1

Target: T3, Adenosine receptor A1 (Homo sapiens, UniProt P30542)
T3 sequence (P30542 whole entry): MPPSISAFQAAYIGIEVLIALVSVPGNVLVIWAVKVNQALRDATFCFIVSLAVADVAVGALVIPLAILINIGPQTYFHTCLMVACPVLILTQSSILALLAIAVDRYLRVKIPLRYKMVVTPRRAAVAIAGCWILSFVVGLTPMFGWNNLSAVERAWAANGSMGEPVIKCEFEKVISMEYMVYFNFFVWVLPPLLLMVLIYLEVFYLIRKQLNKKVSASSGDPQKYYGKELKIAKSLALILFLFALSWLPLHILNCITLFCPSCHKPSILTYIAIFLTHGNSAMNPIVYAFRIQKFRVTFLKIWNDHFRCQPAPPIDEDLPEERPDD
Experiment: Displacement of [3H]DPCPX from human A1 adenosine receptor expressed in CHO cells after 120 mins by scintillation counting analysis
Format: cell-based

Ki [nM] | SMILES
510 | Cc1nc(NC(=O)Cc2ccccc2)c2nn(-c3ccccc3)cc2n1

Target: T4, Adenosine receptor A1 (Homo sapiens) (UniProt P30542)
T4 sequence (whole entry): T3 sequence (P30542 whole entry)
Experiment: Displacement of [3H]DPCPX from human A1 adenosine receptor expressed in CHO cells at 1 uM after 120 mins by scintillation counting analysis
Format: cell-based

inhibition [%] | SMILES
26 | Cc1nc(NC(=O)NCc2ccccc2)c2nn(-c3ccccc3)cc2n1
4 | COc1ccc(C(=O)Nc2nc(C)nc3cn(-c4ccccc4)nc23)cc1
30 | COc1ccc(-n2cc3nc(C)nc(N)c3n2)cc1
5 | COc1ccc(-n2cc3nc(C)nc(NC(=O)Nc4ccccc4)c3n2)cc1
30 | COc1ccc(-n2cc3nc(C)nc(NC(C)=O)c3n2)cc1
8 | COc1ccc(-n2cc3nc(C)nc(NC(=O)NCc4ccccc4)c3n2)cc1
1 | Cc1nc2cn(-c3ccccc3)nc2c(=O)[nH]1
6 | COc1ccc(-n2cc3nc(C)nc(NC(=O)c4ccco4)c3n2)cc1
4 | Cc1nc(N(C(=O)c2ccco2)C(=O)c2ccco2)c2nn(-c3ccccc3)cc2n1
1 | Cc1nc(NC(=O)Nc2ccccc2)c2nn(-c3ccccc3)cc2n1
40 | COc1ccc(-n2cc3nc(Cc4ccccc4)nc(N)c3n2)cc1
3 | O=C(c1ccco1)N(C(=O)c1ccco1)c1nc(-c2ccccc2)nc2cn(-c3ccccc3)nc12
25 | CC(=O)Nc1nc(C)nc2cn(-c3ccccc3)nc12
1 | O=C(Nc1nc(-c2ccccc2)nc2cn(-c3ccccc3)nc12)c1cccnc1
20 | Cc1nc(NC(=O)c2ccco2)c2nn(-c3ccccc3)cc2n1

Target: T5, Adenosine receptor A2b (Homo sapiens) (UniProt P29275)
T5 sequence (whole entry): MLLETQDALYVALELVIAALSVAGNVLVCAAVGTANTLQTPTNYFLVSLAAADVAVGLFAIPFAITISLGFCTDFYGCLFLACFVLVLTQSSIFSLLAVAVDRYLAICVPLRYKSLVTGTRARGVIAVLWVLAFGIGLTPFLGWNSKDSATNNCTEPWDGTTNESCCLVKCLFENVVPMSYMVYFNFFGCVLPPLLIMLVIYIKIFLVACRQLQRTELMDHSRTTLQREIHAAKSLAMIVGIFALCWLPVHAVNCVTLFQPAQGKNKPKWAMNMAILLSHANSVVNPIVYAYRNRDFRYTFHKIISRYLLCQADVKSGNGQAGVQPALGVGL
Experiment: Inhibition of human A2B adenosine receptor transfected in CHO cells assessed as inhibition of NECA-induced cyclic AMP production at 1 uM after 10 mins by competitive protein binding assay
Format: cell-based
Method in brief: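 Human A2B CHO cells (1 × 10⁶/assay) preincubated 10 min at 37 °C in buffer with adenosine deaminase (2 IU/mL) and Ro 20-1724. Antagonist inhibition of 200 nM NECA-stimulated cAMP measured; reaction stopped with TCA. cAMP quantified by [3H]cAMP competition with adrenal binding protein. IC50 by sigmoid fit, mean SEM of four experiments; % inhibition at 1 μM.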

inhibition [%] | SMILES
10 | Cc1nc(NC(=O)NCc2ccccc2)c2nn(-c3ccccc3)cc2n1
1 | COc1ccc(C(=O)Nc2nc(C)nc3cn(-c4ccccc4)nc23)cc1
2 | COc1ccc(-n2cc3nc(C)nc(N)c3n2)cc1
13 | COc1ccc(-n2cc3nc(C)nc(NC(=O)Nc4ccccc4)c3n2)cc1
30 | COc1ccc(-n2cc3nc(C)nc(NC(C)=O)c3n2)cc1
1 | COc1ccc(-n2cc3nc(C)nc(NC(=O)NCc4ccccc4)c3n2)cc1
1 | COc1ccc(-n2cc3nc(C)nc(NC(=O)c4ccco4)c3n2)cc1
1 | Cc1nc(N(C(=O)c2ccco2)C(=O)c2ccco2)c2nn(-c3ccccc3)cc2n1
1 | Cc1nc(NC(=O)Cc2ccccc2)c2nn(-c3ccccc3)cc2n1
1 | Cc1nc(NC(=O)Nc2ccccc2)c2nn(-c3ccccc3)cc2n1
33 | COc1ccc(-n2cc3nc(Cc4ccccc4)nc(N)c3n2)cc1
1 | O=C(c1ccco1)N(C(=O)c1ccco1)c1nc(-c2ccccc2)nc2cn(-c3ccccc3)nc12
5 | CC(=O)Nc1nc(C)nc2cn(-c3ccccc3)nc12
1 | O=C(Nc1nc(-c2ccccc2)nc2cn(-c3ccccc3)nc12)c1cccnc1
1 | Cc1nc(NC(=O)c2ccco2)c2nn(-c3ccccc3)cc2n1

Target: Adenosine receptor A2a (Homo sapiens, UniProt P29274)
Experiment: Displacement of [3H]ZM241385 from human A2A adenosine receptor expressed in CHO cells at 1 uM after 60 mins by scintillation counting analysis
Format: cell-based
Method in brief: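 Human A2A CHO membranes (50 μg protein) incubated with 1 nM [3H]ZM-241385 in 50 mM Tris-HCl, 10 mM MgCl2, pH 7.4, for 60 min at 4 °C, using 6–8 concentrations or 1 μM for % inhibition. Nonspecific binding defined with 1 μM ZM-241385. Ki via Cheng–Prusoff, mean SEM of four assays in duplicate.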

Sequence of Adenosine receptor A2a (P29274 whole entry): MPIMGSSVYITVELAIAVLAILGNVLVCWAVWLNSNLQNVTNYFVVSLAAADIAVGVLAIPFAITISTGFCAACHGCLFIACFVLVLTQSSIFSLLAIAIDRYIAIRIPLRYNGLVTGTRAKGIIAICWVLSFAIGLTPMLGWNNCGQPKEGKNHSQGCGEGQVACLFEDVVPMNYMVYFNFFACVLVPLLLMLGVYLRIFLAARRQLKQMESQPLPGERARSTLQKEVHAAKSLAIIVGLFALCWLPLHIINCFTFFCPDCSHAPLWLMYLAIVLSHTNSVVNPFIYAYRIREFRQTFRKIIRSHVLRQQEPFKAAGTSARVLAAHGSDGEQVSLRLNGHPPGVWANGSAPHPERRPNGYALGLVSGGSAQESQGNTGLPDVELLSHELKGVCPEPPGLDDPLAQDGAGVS

inhibition [%] | SMILES
7 | Cc1nc(NC(=O)NCc2ccccc2)c2nn(-c3ccccc3)cc2n1
1 | COc1ccc(C(=O)Nc2nc(C)nc3cn(-c4ccccc4)nc23)cc1
1 | COc1ccc(-n2cc3nc(C)nc(N)c3n2)cc1
13 | COc1ccc(-n2cc3nc(C)nc(NC(=O)Nc4ccccc4)c3n2)cc1
30 | COc1ccc(-n2cc3nc(C)nc(NC(C)=O)c3n2)cc1
7 | COc1ccc(-n2cc3nc(C)nc(NC(=O)NCc4ccccc4)c3n2)cc1
6 | COc1ccc(-n2cc3nc(C)nc(NC(=O)c4ccco4)c3n2)cc1
1 | Cc1nc(N(C(=O)c2ccco2)C(=O)c2ccco2)c2nn(-c3ccccc3)cc2n1
13 | Cc1nc(NC(=O)Cc2ccccc2)c2nn(-c3ccccc3)cc2n1
1 | Cc1nc(NC(=O)Nc2ccccc2)c2nn(-c3ccccc3)cc2n1
37 | COc1ccc(-n2cc3nc(Cc4ccccc4)nc(N)c3n2)cc1
1 | O=C(c1ccco1)N(C(=O)c1ccco1)c1nc(-c2ccccc2)nc2cn(-c3ccccc3)nc12
4 | CC(=O)Nc1nc(C)nc2cn(-c3ccccc3)nc12
1 | O=C(Nc1nc(-c2ccccc2)nc2cn(-c3ccccc3)nc12)c1cccnc1
1 | Cc1nc(NC(=O)c2ccco2)c2nn(-c3ccccc3)cc2n1
